Test results: publication PMC6911349 (Drug Design, Development and Therapy, 2019)
Values after ≈ are worked out from the molar mass of the structure shown. Structures can show the parent of a compound that is named as a salt. Where two headings read alike, the source gives them in different places.

Tests used:
[1] = test system: Pheretima posthuma; assay: Anthelmintic study
Outline: (§1)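 P. posthuma (7–9 cm) collected from muddy soil; A. galli taken from domestic chicken intestine. Test compound suspended in distilled water with Tween 80 at 10, 20 and 40 mg. 25 mL per Petri dish, six worms per dish. […] Paralysis and death times recorded.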

[2] = test system: Ascaridia galli; assay: Anthelmintic study
Outline: as §1

[3] = target: α-glucosidase (Saccharomyces cerevisiae, UniProt P53341); assay: α-Glucosidase inhibition chromogenic assay; format: biochemical
[4] = test system: HCT-116; assay: MTT assay; format: cell-based; conditions: Homo sapiens, HCT-116, 48 h
Outline: (§2)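 Cells grown in DMEM with 10% FBS, streptomycin 100 µg/mL and penicillin 100 IU/mL, at 37 °C, 5% CO2. Seeded at 6×10^4 cells/mL (80% confluence) and incubated overnight. Medium replaced with fresh medium holding test compound at 31.25–1000 ppm for 48 h.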

[5] = test system: MDA-MB-231; assay: MTT assay; format: cell-based; conditions: Homo sapiens, MDA-MB-231, 48 h
Outline: as §2

[6] = test system: NIH/3T3; assay: MTT assay; format: cell-based; conditions: Mus musculus, NIH3T3, 48 h
Outline: as §2

[7] = test system: MCF-7; assay: MTT assay; format: cell-based; conditions: Homo sapiens, MCF7, 48 h
Outline: as §2

[8] = MTT assay, normal cell line; format: cell-based; conditions: human, WI-38 normal cell line
Outline: as §2

[9] = test system: WI-38; assay: MTT assay, normal cell line; format: cell-based; conditions: Homo sapiens, WI-38, WI-38 normal cell line
Outline: as §2

[10] = target: acetylcholinesterase (AChE) (Electrophorus electricus, UniProt O42275); assay: biochemical; design: species or system electric eel
[11] = target: butyrylcholinesterase (BChE) (Equus caballus, UniProt P81908); assay: Butyrylcholinesterase inhibitory assay; format: biochemical, equine; conditions: for inhibition at 62.5 µg/mL: read-out: Butyrylcholinesterase (BChE) Percent Inhibition (Mean±SEM), 62.5 μg/mL; for inhibition at 125 µg/mL: read-out: Butyrylcholinesterase (BChE) Percent Inhibition (Mean±SEM), 125 μg/mL; for inhibition at 250 µg/mL: read-out: Butyrylcholinesterase (BChE) Percent Inhibition (Mean±SEM), 250 μg/mL; for inhibition at 1000 µg/mL: read-out: Butyrylcholinesterase (BChE) Percent Inhibition (Mean±SEM), 1000 μg/mL
[12] = ABTS anti-radicals study
Outline: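 ABTS (7 mM) combined with […] and held in the dark at 25 °C for 12–16 h to form radicals. Diluted in 0.01 M phosphate buffer, pH 7.4, to A734 of 0.70. 300 µL test compound solution added to 3.0 mL radical solution; decrease in absorbance recorded. Ascorbic acid as reference.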

[13] = DPPH radical scavenging assay
Outline: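 Test compound dilutions of 62.50–1000 µg/mL; 0.1 mL of each added to 3.0 mL DPPH in methanol. Incubated 30 min, then absorbance read at 517 nm. % scavenging = [(A0–A1)/A0]×100, where A0 is control and A1 is test absorbance. Ascorbic acid as reference.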

[14] = H2O2 anti-radicals study
Outline: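 2 mM H2O2 in 50 mM phosphate buffer, pH 7.4, mixed with 0.1 mL test compound at various concentrations. Absorbance at 230 nm read against blank after 10 min; H2O2 scavenging calculated from absorbance.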

[15] = 40 mg/mL, listed as albendazole
[16] = 1000 µg/mL, listed as test compound
[17] = 40 mg/mL, listed as test compound

Chain of acetylcholinesterase (AChE) (O42275 24-633): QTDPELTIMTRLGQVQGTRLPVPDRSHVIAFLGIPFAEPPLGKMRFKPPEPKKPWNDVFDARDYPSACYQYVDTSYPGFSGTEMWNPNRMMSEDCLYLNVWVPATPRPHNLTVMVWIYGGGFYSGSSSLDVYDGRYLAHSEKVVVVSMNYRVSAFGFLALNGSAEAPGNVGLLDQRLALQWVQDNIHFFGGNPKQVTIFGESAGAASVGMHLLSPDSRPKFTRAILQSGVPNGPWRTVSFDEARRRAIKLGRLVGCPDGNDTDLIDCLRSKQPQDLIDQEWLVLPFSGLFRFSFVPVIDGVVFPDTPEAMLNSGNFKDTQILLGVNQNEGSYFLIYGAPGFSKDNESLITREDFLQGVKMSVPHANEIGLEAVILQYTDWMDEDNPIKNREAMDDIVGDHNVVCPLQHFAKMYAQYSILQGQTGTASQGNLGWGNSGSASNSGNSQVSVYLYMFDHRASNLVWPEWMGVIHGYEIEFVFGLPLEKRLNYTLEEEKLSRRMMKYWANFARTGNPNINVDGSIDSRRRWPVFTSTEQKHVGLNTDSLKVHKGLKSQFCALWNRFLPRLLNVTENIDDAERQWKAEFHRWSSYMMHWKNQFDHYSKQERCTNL
Chain of α-glucosidase (P53341 whole entry): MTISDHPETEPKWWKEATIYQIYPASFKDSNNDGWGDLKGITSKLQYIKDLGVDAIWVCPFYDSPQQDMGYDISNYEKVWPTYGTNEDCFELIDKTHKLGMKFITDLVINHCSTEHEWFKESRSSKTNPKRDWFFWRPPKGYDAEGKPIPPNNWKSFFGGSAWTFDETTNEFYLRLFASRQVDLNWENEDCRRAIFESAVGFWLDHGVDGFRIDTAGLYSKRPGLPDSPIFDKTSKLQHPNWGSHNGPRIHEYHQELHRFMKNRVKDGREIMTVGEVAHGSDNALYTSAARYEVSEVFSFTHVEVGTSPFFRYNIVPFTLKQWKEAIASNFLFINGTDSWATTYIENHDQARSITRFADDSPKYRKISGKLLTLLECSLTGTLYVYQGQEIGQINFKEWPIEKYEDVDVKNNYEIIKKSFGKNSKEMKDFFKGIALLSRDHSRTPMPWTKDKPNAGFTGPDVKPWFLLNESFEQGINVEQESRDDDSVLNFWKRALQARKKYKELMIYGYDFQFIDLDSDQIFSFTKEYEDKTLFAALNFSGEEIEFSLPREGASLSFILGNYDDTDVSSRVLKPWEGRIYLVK
Chain of butyrylcholinesterase (BChE) (P81908 whole entry): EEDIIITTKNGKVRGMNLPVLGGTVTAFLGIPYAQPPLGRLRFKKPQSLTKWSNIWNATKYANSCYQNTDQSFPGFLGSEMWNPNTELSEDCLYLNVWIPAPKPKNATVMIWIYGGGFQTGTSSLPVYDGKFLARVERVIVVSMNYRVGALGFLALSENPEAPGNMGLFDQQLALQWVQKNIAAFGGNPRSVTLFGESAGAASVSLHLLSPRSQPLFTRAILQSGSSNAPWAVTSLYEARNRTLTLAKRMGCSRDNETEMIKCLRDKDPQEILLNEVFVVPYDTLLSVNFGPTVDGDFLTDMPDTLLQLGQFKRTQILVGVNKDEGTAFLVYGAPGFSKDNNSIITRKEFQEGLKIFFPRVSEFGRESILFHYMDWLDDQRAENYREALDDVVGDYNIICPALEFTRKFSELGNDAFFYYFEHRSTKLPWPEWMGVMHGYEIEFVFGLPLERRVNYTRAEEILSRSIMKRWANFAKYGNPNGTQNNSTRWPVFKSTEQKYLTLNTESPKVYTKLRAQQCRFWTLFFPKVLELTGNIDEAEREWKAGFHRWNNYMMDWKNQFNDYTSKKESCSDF

SMILES: CCCSc1ccc2nc(NC(=O)OC)[nH]c2c1 [Alb, Albendazole, reference compound]
- Pheretima posthuma Death Time ([1]; 10 mg/mL): 48.70 ± 2.06 min
- Pheretima posthuma Paralysis Time ([1]; 10 mg/mL): 09.08 ± 1.56 min
- Pheretima posthuma Death Time ([1]; 20 mg/mL): 39.33 ± 1.54 min
- Pheretima posthuma Paralysis Time ([1]; 20 mg/mL): 07.24 ± 1.38 min
- Pheretima posthuma Death Time ([1]; 40 mg/mL): 28.92 ± 2.68 min
- Pheretima posthuma Paralysis Time ([1]; 40 mg/mL): 04.67 ± 0.57 min
- Pheretima posthuma Death Time [1, 15]: 28.92 min
- Pheretima posthuma Paralysis Time [1, 15]: 4.67 min
- Ascaridia galli Death Time ([2]; 10 mg/mL): 36.32 ± 1.36 min
- Ascaridia galli Paralysis Time ([2]; 10 mg/mL): 11.26 ± 2.81 min
- Ascaridia galli Death Time ([2]; 20 mg/mL): 32.56 ± 1.93 min
- Ascaridia galli Paralysis Time ([2]; 20 mg/mL): 09.45 ± 1.63 min
- Ascaridia galli Death Time ([2]; 40 mg/mL): 25.68 ± 3.62 min
- Ascaridia galli Paralysis Time ([2]; 40 mg/mL): 07.18 ± 1.74 min

SMILES: C[C@H]1O[C@H](O[C@H]2[C@H](O)[C@@H](O)[C@@H](O[C@H]3[C@H](O)[C@@H](O)C(O)O[C@@H]3CO)O[C@@H]2CO)[C@H](O)[C@@H](O)[C@@H]1N[C@H]1C=C(CO)[C@@H](O)[C@H](O)[C@H]1O (some centres unmarked) [Acarbose, acarbose]
- Percent α-glucosidase inhibition ([3]; 31.25 µg/mL): 59.7±1.7%
- Percent α-glucosidase inhibition ([3]; 62.5 µg/mL): 67.3±2.8%
- Percent α-glucosidase inhibition ([3]; 125 µg/mL): 71.7±1.7%
- Percent α-glucosidase inhibition ([3]; 250 µg/mL): 74.4± 2.3%
- Percent α-glucosidase inhibition ([3]; 500 µg/mL): 81.7±2.6%
- Percent α-glucosidase inhibition ([3]; 1000 µg/mL): 86.7±2.6%

SMILES: CCC(C=O)C1CC(=O)N(c2ccccc2)C1=O (centres unmarked) [2-(2,5-dioxo-1-phenylpyrrolidin-3-yl)butanal]
- IC50 [4]: 78 µg/mL (≈ 318 µM)
- IC50 [5]: 231 µg/mL (≈ 942 µM)
- IC50 [6]: 181 µg/mL (≈ 738 µM)
- IC50 [7]: 277 µg/mL (≈ 1130 µM)
- cytotoxicity at 48 h, 1000 ppm [8]: 16%
- IC50 [9]: > 3000 µg/mL
- IC50 [10]: 422 µM
- Acetylcholinesterase (AChE) Percent Inhibition (Mean±SEM) ([10]; 1000 µg/mL): 71.3±1.9%
- inhibition at 62.5 µg/mL ([10]; read-out: Acetylcholinesterase (AChE) Percent Inhibition (Mean±SEM), 62.5 μg/mL): 39.6%
- inhibition at 125 µg/mL ([10]; read-out: Acetylcholinesterase (AChE) Percent Inhibition (Mean±SEM), 125 μg/mL): 55.9%
- inhibition at 250 µg/mL ([10]; read-out: Acetylcholinesterase (AChE) Percent Inhibition (Mean±SEM), 250 μg/mL): 61.2%
- inhibition at 500 µg/mL ([10]; read-out: Acetylcholinesterase (AChE) Percent Inhibition (Mean±SEM), 500 μg/mL): 65.4%
- inhibition at 1000 µg/mL ([10]; read-out: Acetylcholinesterase (AChE) Percent Inhibition (Mean±SEM), 1000 μg/mL): 71.3 ± 1.92%
- IC50 [11]: 539 µM
- Butyrylcholinesterase (BChE) Percent Inhibition (Mean±SEM) ([11]; 1000 µg/mL): 73.4±1.9%
- inhibition at 62.5 µg/mL [11]: 36.9%
- inhibition at 125 µg/mL [11]: 49.3%
- inhibition at 250 µg/mL [11]: 52.7%
- inhibition at 500 µg/mL ([11]; read-out: Butyrylcholinesterase (BChE) Percent Inhibition (Mean±SEM), 500 μg/mL): 64.3%
- inhibition at 1000 µg/mL [11]: 73.4 ± 1.92%
- ABTS IC50 value [12]: 84.36 µg/mL
- ABTS % Inhibition (Mean±SEM) ([12]; 62.5 µg/mL): 48.08±2.19%
- ABTS % Inhibition (Mean±SEM) ([12]; 125 µg/mL): 57.22±1.63%
- ABTS % Inhibition (Mean±SEM) ([12]; 250 µg/mL): 61.28±0.84%
- ABTS % Inhibition (Mean±SEM) ([12]; 500 µg/mL): 68.35±1.96%
- ABTS % Inhibition (Mean±SEM) ([12]; 1000 µg/mL): 75.84±1.58%
- ABTS % Inhibition (Mean±SEM) [12, 16]: 72.85±1.17%
- ABTS IC50 value ([12]; listed as test compound): 139.74 µg/mL
- DPPH IC50 value [13]: 139.74 µg/mL
- DPPH % Inhibition (Mean±SEM) ([13]; 62.5 µg/mL): 33.32±2.04%
- DPPH % Inhibition (Mean±SEM) ([13]; 125 µg/mL): 49.01±1.28%
- DPPH % Inhibition (Mean±SEM) ([13]; 250 µg/mL): 61.41±2.36%
- DPPH % Inhibition (Mean±SEM) ([13]; 500 µg/mL): 71.36±1.92%
- DPPH % Inhibition (Mean±SEM) ([13]; 1000 µg/mL): 72.85±1.17%
- DPPH % Inhibition (Mean±SEM) [13, 16]: 75.84±1.58%
- DPPH IC50 value ([13]; listed as test compound): 84.36 µg/mL
- H2O2 IC50 value [14]: 752.21 µg/mL
- H2O2 % Inhibition (Mean±SEM) ([14]; 62.5 µg/mL): 26.08±2.66%
- H2O2 % Inhibition (Mean±SEM) ([14]; 125 µg/mL): 31.58±1.40%
- H2O2 % Inhibition (Mean±SEM) ([14]; 250 µg/mL): 39.92±2.08%
- H2O2 % Inhibition (Mean±SEM) ([14]; 500 µg/mL): 46.08±1.36%
- H2O2 % Inhibition (Mean±SEM) ([14]; 1000 µg/mL): 54.82±1.82%
- Pheretima posthuma Death Time ([1]; 10 mg/mL): 23.67 ± 1.52 min
- Pheretima posthuma Paralysis Time ([1]; 10 mg/mL): 06.67 ± 1.08 min
- Pheretima posthuma Death Time ([1]; 20 mg/mL): 19.23 ± 2.56 min
- Pheretima posthuma Paralysis Time ([1]; 20 mg/mL): 05.68 ± 0.34 min
- Pheretima posthuma Death Time ([1]; 40 mg/mL): 14.71 ± 1.73 min
- Pheretima posthuma Paralysis Time ([1]; 40 mg/mL): 02.48 ± 1.62 min
- Pheretima posthuma Death Time [1, 17]: 14.71 min
- Pheretima posthuma Paralysis Time [1, 17]: 2.48 min
- Ascaridia galli Death Time ([2]; 10 mg/mL): 18.42 ± 1.70 min
- Ascaridia galli Paralysis Time ([2]; 10 mg/mL): 06.54 ± 1.67 min
- Ascaridia galli Death Time ([2]; 20 mg/mL): 11.36 ± 1.94 min
- Ascaridia galli Paralysis Time ([2]; 20 mg/mL): 04.82 ± 1.38 min
- Ascaridia galli Death Time ([2]; 40 mg/mL): 09.39 ± 1.48 min
- Ascaridia galli Paralysis Time ([2]; 40 mg/mL): 02.19 ± 0.96 min

SMILES: O=C1O[C@H]([C@@H](O)CO)C(O)=C1O [Ascorbic acid, ascorbic acid, reference compound]
- ABTS IC50 value [12]: 18.04 µg/mL
- ABTS % Inhibition (Mean±SEM) ([12]; 62.5 µg/mL): 59.12±0.34%
- ABTS % Inhibition (Mean±SEM) ([12]; 125 µg/mL): 64.47±0.49%
- ABTS % Inhibition (Mean±SEM) ([12]; 250 µg/mL): 69.75±0.14%
- ABTS % Inhibition (Mean±SEM) ([12]; 500 µg/mL): 76.59±0.30%
- ABTS % Inhibition (Mean±SEM) ([12]; 1000 µg/mL): 81.85±0.18%
- DPPH IC50 value [13]: 11.39 µg/mL
- DPPH % Inhibition (Mean±SEM) ([13]; 62.5 µg/mL): 61.35±0.18%
- DPPH % Inhibition (Mean±SEM) ([13]; 125 µg/mL): 66.20±0.15%
- DPPH % Inhibition (Mean±SEM) ([13]; 250 µg/mL): 73.42±0.11%
- DPPH % Inhibition (Mean±SEM) ([13]; 500 µg/mL): 78.62±0.17%
- DPPH % Inhibition (Mean±SEM) ([13]; 1000 µg/mL): 83.53±0.20%
- H2O2 IC50 value [14]: 29.73 µg/mL
- H2O2 % Inhibition (Mean±SEM) ([14]; 62.5 µg/mL): 56.67±1.67%
- H2O2 % Inhibition (Mean±SEM) ([14]; 125 µg/mL): 61.33±1.33%
- H2O2 % Inhibition (Mean±SEM) ([14]; 250 µg/mL): 68.85±1.85%
- H2O2 % Inhibition (Mean±SEM) ([14]; 500 µg/mL): 74.67±0.67%
- H2O2 % Inhibition (Mean±SEM) ([14]; 1000 µg/mL): 78.00±1.15%

SMILES: COc1ccc2c3c1O[C@H]1C[C@@H](O)C=C[C@@]31CCN(C)C2 [Galanthamine, Galanthamine hydrobromide, reference compound]
- inhibition at 62.5 µg/mL [11]: 71.4%
- inhibition at 125 µg/mL [11]: 78.6%
- inhibition at 250 µg/mL [11]: 82.8%
- inhibition at 1000 µg/mL [11]: 95%
